Most compounds without a hit are left out; they make up all but 2.2% or so of the library.
F508del corr – CFTR F508del correction in bronchial cells; CFBE cells, YFP halide quenching; stimulated with forskolin plus potentiator P3; % fluorescence drop versus neutral controls; activity (quench increase), % at 7.58 µM; 350,000 tested, 0.36% active; AID 720511;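 active = mean added fluorescence quench of at least 8% versus neutral control, with both replicates also reaching 8%; inconclusive = only one of the mean or replicate conditions met; inactive = mean below 8% and not both replicates reaching 8%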;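 also: cells transiently co-express mutant CFTR-F508del with the halide-sensitive YFP; corrector assay measuring rescue of mutant channel to the surface after 24 h compound exposure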
dFosB activator – enhances mouse delta FosB homodimer DNA binding | purified delta FosB, TAMRA-CDK5 oligo fluorescence polarization; percent of positive-control signal above neutral wells | activation, % at 25 µM | 340,000 tested, 0.99% active | P13346;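 active = mean activation above about 17%, with every replicate also reaching it, limit read from the data, passing the limit was not always enough; inconclusive = only one of the two conditions met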
Target sequence (P13346 whole entry, looked up): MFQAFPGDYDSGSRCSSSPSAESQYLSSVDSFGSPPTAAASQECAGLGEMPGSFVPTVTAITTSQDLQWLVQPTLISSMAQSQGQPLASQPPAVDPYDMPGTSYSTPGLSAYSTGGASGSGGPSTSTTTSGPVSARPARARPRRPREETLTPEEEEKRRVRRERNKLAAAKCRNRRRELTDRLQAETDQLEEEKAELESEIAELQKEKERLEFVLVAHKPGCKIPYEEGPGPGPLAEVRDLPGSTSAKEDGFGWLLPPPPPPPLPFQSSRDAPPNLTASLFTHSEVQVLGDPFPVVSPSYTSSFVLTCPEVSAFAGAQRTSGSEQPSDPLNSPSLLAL
FGF22 binding – binders of recombinant human FGF22 by thermal shift. Q9HCT0. SYPRO orange fluorescence; percent of sucrose octasulfate shift, DMSO zero. activity (Tm shift, normalised), % at 9.99 µM. 340,000 tested, 1.5% active. AID 651658;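 active = mean Tm shift, scaled 0 neutral to 100 positive control, at about 1.3% or above, every replicate too, limit read from the data; inconclusive = no clear call, values can overlap the other calls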
Target sequence (Q9HCT0 whole entry, looked up): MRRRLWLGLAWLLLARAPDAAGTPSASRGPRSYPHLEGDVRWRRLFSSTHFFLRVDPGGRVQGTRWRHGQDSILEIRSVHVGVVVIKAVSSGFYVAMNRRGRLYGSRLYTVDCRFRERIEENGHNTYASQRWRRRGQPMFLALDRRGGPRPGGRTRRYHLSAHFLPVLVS
S100A4 MyoIIA – blocks human S100A4 binding to myosin IIA peptide. AID 652163. S100A4/TAMRA-MyoIIA peptide fluorescence polarization. P26447. inhibition, % at 10.7 µM. 360,000 tested, 0.14% active;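 active = mean inhibition of at least 70% across replicates, with every replicate also reaching that level; inconclusive = mean inhibition reaches 70% but some replicates fall short; inactive = mean inhibition below 70%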
Target sequence (P26447 whole entry, looked up): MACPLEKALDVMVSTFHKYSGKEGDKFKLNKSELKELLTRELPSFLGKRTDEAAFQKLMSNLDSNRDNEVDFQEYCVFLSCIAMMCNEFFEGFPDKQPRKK
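Material: S100A4 monomer protein | Medium: HEPES pH 7.2 with CaCl2, KCl, NaCl, DTT, Triton | Reagent: Labelled myosin peptide probe, 5 nM | Doses: One dose per compound | Times: 5 min incubation before reading | Benchmarks: Neutral control DMSO, positive control TFP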
Large screens that a line does not name were inactive; ! = not confirmed by another sample.

CO[C@@H]1CN(C)C(=O)c2ccc(NC(=O)c3ccccc3)cc2OC[C@H](C)N(C(=O)C2CC2)C[C@H]1C	none (no result: dFosB activator, FGF22 binding, S100A4 MyoIIA)
C[C@@H]1CN([C@H](C)CO)S(=O)(=O)c2ccc(C#Cc3ccncc3)cc2O[C@H]1CN(C)C	none (no result: dFosB activator)
C[C@H]1CN([C@@H](C)CO)C(=O)c2cc(C#CC3CCCCC3)cnc2O[C@@H]1CN(C)S(=O)(=O)c1cccc(F)c1	none (no result: dFosB activator)
O=C(CSc1ccc(F)cc1)N1CCN(S(=O)(=O)c2ccccc2)CC1	FGF22 binding 43.5
O=C(Nc1ccc(O)cc1C(=O)O)c1ccc(NC(=O)c2ccco2)cc1	FGF22 binding 2.1
COc1ccc(Br)cc1-c1noc(-c2ccncc2)n1	none (no result: F508del corr, FGF22 binding, S100A4 MyoIIA)
NC(=O)C1CCN(C(=O)CNC(=O)c2ccc(F)cc2)CC1	FGF22 binding 44
C[C@@H]1CCCCO[C@@H](CN(C)S(=O)(=O)c2cccs2)[C@H](C)CN([C@@H](C)CO)C(=O)c2cc(NC(=O)C3CCCCC3)ccc2O1	none (no result: dFosB activator)
Cc1cc(NC(=O)c2cc(-c3ccncc3)nc3c(C)cccc23)no1	none (no result: F508del corr, FGF22 binding, S100A4 MyoIIA)
CCCN(C)C[C@H]1OCCCC[C@@H](C)Oc2ccc(NC(=O)Nc3ccc(F)cc3)cc2C(=O)N([C@H](C)CO)C[C@@H]1C	none (no result: dFosB activator)
O=C1CC(C(=O)N2CCN(c3ccccn3)CC2)CN1Cc1ccccc1Cl (configuration not stated)	S100A4 MyoIIA 185
O=C(CSc1nnnn1C1CC1)Nc1cc(S(=O)(=O)N2CCCC2)ccc1Cl	FGF22 binding 42.9
CCOc1ccc(N2CC(C(=O)NNC(=O)c3ccc(Br)cc3)CC2=O)cc1 (configuration not stated)	S100A4 MyoIIA 73
CCCn1c(SCc2nc3ccccc3s2)n[nH]c1=O	none
COc1ccccc1C(=O)Nc1ccc2c(c1)OC[C@H](C)NC[C@H](C)[C@@H](OC)CN(C)C2=O	none (no result: dFosB activator, FGF22 binding)
COc1cc(OC)cc(C(=O)NCC(=O)OCC(=O)N2c3ccccc3NC(=O)C2(C)C)c1	FGF22 binding 44
Cc1ccc(S(=O)(=O)N(C)C[C@H]2OCCCC[C@H](C)Oc3ccc(NS(=O)(=O)c4ccc(Cl)cc4)cc3C(=O)N([C@@H](C)CO)C[C@H]2C)cc1	none (no result: dFosB activator)
CCCNC(=O)COC(=O)c1ccc(S(=O)(=O)N2CCCC2)cc1	FGF22 binding 43.9
CC1(C)Cc2c(sc(NC(=S)NC(=O)c3ccccc3)c2C(=O)O)CO1	FGF22 binding 44
Cc1ccc(-n2c(SCC(=O)N3CCCc4ccccc43)nnc2-c2cccnc2)c(C)c1	FGF22 binding 43
CCOC(=O)c1cnc2ccc(OC)cc2c1Nc1ccc(N2CCN(C)CC2)cc1	dFosB activator 36
CC(=O)Nc1ccc(NC(=S)NC(=O)/C=C/c2ccc(Cl)cc2)cc1	none
COc1ccc(C(=O)Nc2ccc(NC(=O)c3cccs3)c(OC)c2)cc1Cl	none
C[C@@H]1CN([C@@H](C)CO)C(=O)c2cccc(NS(=O)(=O)c3ccccc3)c2O[C@@H]1CN(C)Cc1ccc(C(=O)O)cc1	none (no result: dFosB activator, FGF22 binding)
Cc1ccc(S(=O)(=O)NCC[C@@H]2CC[C@H](NC(=O)Nc3cccc(F)c3)[C@@H](CO)O2)cc1	S100A4 MyoIIA 73 (no result: dFosB activator)
COc1cccc(S(=O)(=O)N2CC3(CN[C@H](CO)c4[nH]c5cc(OC)ccc5c43)C2)c1	none (no result: dFosB activator)
Cc1ccc(N=c2c([N+](=O)[O-])nn(-c3ccc4c(c3)OCCO4)n2O)cc1F	FGF22 binding 43
COc1ccc(NC(=O)N(C)C[C@@H]2Oc3ccc(NS(=O)(=O)c4c(C)noc4C)cc3CC(=O)N([C@H](C)CO)C[C@@H]2C)cc1	none (no result: dFosB activator)
COc1ccccc1C(=O)NC(=S)Nc1ccc(NC(=O)c2ccco2)cc1	FGF22 binding 1.5
CCCS(=O)(=O)NC(=O)C1(C)CCCN(C(=O)c2ccccc2Br)C1 (configuration not stated)	none (no result: dFosB activator)
C[C@H]1CN([C@@H](C)CO)C(=O)Cc2cc(N(C)C)ccc2O[C@@H]1CN(C)Cc1ccc(Cl)c(Cl)c1	none (no result: dFosB activator)
CCNC(=O)COC(=O)/C=C/c1cccc([N+](=O)[O-])c1	FGF22 binding 42.9
Cc1noc(C)c1NC(=O)N[C@H]1CC[C@@H](CCNC(=O)C2CCOCC2)O[C@H]1CO	none (no result: dFosB activator)
Cc1cc(NC(=O)CSc2nnc(COc3cccc(C)c3C)n2Cc2ccco2)no1	none
COc1ccc(NC(=O)C(c2ccccc2)c2ccccc2)cn1	FGF22 binding 43
CC(=O)N[C@H]1CC[C@@H](CCNC(=O)C2CCC2)O[C@H]1CO	none (no result: dFosB activator)
CC(=O)Nc1ccc(S(=O)(=O)N2CCN(c3cnn(C)c(=O)c3Cl)CC2)cc1	FGF22 binding 43.1
O=c1oc2ccccc2c(NC2CCCCC2)c1NS(=O)(=O)c1ccc(Br)cc1	none (no result: F508del corr, FGF22 binding, S100A4 MyoIIA)
CCC(c1ccccc1)C(CC)c1cc(O)c(O)c(O)c1 (configuration not stated)	FGF22 binding 43
COc1cccc(Cn2c(=O)sc3ccccc3c2=O)c1	FGF22 binding 43
COc1ccc(NC(=O)N(C)C[C@H]2Oc3ccc(NC(=O)C4CCCCC4)cc3CC(=O)N([C@@H](C)CO)C[C@@H]2C)cc1	none (no result: dFosB activator)
Oc1ccc(Nc2nc(-c3ccccc3O)nc3ccccc23)cc1	none
O=C(NC1CCCc2ccccc21)c1ccccc1 (configuration not stated)	none (no result: F508del corr)
COc1ccc(N(C)C(=O)Cc2c(C(=O)O)[nH]c3ccccc23)c(OC)c1	FGF22 binding 43.9
COc1cc(/C=C2\SC(=S)N(NS(=O)(=O)c3ccccc3)C2=O)ccc1O	dFosB activator 21
COc1ccccc1NC(=O)Nc1nnc(CC(=O)Nc2ccccc2C)s1	dFosB activator 26.5
C[C@H]1CN([C@@H](C)CO)C(=O)Cc2cc(NS(=O)(=O)c3cn(C)cn3)ccc2O[C@H]1CN(C)Cc1ccc2c(c1)OCO2	none (no result: dFosB activator, S100A4 MyoIIA)
CCCC#Cc1ccc([C@H]2[C@@H](CO)N3CCCCN(S(=O)(=O)c4ccccc4C)C[C@@H]23)cc1	none (no result: dFosB activator)
CNC(=O)c1c(NC(=O)CS(=O)(=O)c2ccccc2)sc(C)c1C	none
CN(C)c1ncc(S(=O)(=O)c2ccccc2)c(-c2ccccc2Cl)n1	none (no result: F508del corr, FGF22 binding, S100A4 MyoIIA)
O=C(C[C@H]1C[C@H]2c3cc(NC(=O)C4CCC4)ccc3O[C@H]2[C@@H](CO)O1)NCc1cc(F)ccc1F	none (no result: dFosB activator)
O=C(Cn1cnc([N+](=O)[O-])n1)N/N=C/c1ccc2ccccc2c1	FGF22 binding 44
Cc1ccc(C(=O)N2CCN(S(=O)(=O)c3ccc(C)c([N+](=O)[O-])c3)C2)cc1	FGF22 binding 44
CSc1nsc2nc(=O)c(/C=C3\C=Nc4ccccc43)c(N)n12	FGF22 binding 1.5
CC(=O)NCCC(=O)N1CCCC(CNC(=O)c2ccc(-c3ccccc3)cc2)C1 (configuration not stated)	FGF22 binding 43

Screens as filed in PubChem BioAssay.
